MEKK3 PB1 HTS = modulators of MEKK3-MEK5 PB1 binding, primary screen, biochemical, wildtype MEKK3, multiplex bead flow cytometry, Alexa488-MEK5; Mitogen-activated protein kinase kinase kinase 3 (Homo sapiens), Q99759; bead-based flow cytometry, Alexa488-MEK5 binding to MEKK3; actives lie on both sides; 0 = blocked by unlabeled MEK5, 100 = vehicle; binding response (% of control), % at 10 µM; hit rate 1.4% among 290,000; AID 1529, 2009;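 active means binding response more than 3 SD above or below the average of its plate-row segment, actives on both sides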;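 further: Alexa488 bead fluorescence after subtracting the streptavidin-only scavenger bead signal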
UCH37 DUB inh = inhibitors of human UCH37 deubiquitinase, primary screen, biochemical, Ub-AMC cleavage, fluorescence; Ubiquitin carboxyl-terminal hydrolase isozyme L5 (Homo sapiens), Q9Y5K5; purified proteasome/UCH37; inhibition, % (test concentration not listed); hit rate 0.33% among 330,000; AID 588478, 2011;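 active means mean inhibition over replicate wells above about 20%, limit read from the data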;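 further: 0% = compound-free wells with enzyme and 100% = wells lacking proteasome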
Target sequence (Q9Y5K5 whole entry, looked up): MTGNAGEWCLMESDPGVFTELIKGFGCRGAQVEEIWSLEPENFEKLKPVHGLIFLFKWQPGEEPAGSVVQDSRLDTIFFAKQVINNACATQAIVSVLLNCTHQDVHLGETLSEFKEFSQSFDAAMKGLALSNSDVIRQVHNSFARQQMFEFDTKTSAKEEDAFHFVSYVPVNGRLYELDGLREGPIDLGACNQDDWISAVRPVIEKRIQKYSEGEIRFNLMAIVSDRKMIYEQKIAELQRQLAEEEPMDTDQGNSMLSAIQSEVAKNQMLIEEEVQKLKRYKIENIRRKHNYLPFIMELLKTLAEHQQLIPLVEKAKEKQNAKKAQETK
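Signal – fluorescence, ex 355 nm, em 460 nm · System – Proteasome-bound UCH37 · Input – 0.15 nM proteasome as dispensed · Timing – 30 min preincubation with enzyme, 25 min cleavage at room temperature · Read-out basis – percent inhibition of cleavage signal versus uninhibited and no-proteasome wells · Medium – Tris-HCl pH 7.4 with ATP-MgCl2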
MEKK2wt PB1 HTS = modulators of MEK5 binding to wildtype MEKK2, primary screen, biochemical, multiplex bead flow cytometry, Alexa488-MEK5; Mitogen-activated protein kinase kinase kinase 2 (Homo sapiens), Q9Y2U5; Alexa488-MEK5 binding to MEKK2 WT; actives lie on both sides; binding response (% of control), % at 10 µM; hit rate 1.1% among 290,000; in the data active means binding response below about 67% or above about 130%
Rce1 inhib = yeast Rce1p protease inhibitors, primary screen, biochemical, fluorescence, cell-free homogeneous; CAAX prenyl protease 2 (Saccharomyces cerevisiae (strain ATCC 204508 / S288c)), Q03530; yeast membranes, quenched prenylated peptide cleavage fluorescence; calls only; hit rate 0.27% among 290,000; AID 2563, 2010;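 active means fall in fluorescence gain of 50% or more versus controls, with final raw signal at or below 3038400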;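 further: plate controls were neutral control wells for no effect and wells lacking membranes for full effect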
Target sequence (Q03530 whole entry, looked up): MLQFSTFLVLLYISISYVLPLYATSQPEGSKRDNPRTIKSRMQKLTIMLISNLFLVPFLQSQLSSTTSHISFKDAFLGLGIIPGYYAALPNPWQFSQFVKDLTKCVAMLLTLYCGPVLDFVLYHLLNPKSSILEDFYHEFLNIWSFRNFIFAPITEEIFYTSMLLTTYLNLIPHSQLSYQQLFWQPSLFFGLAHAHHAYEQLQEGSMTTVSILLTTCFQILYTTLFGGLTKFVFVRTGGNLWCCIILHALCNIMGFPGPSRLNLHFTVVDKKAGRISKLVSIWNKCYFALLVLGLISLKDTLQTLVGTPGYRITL
MEKK2mut PB1 HTS = MEK5 binding signal on mutant MEKK2 PB1, primary screen, biochemical, multiplex bead flow cytometry, Alexa488-MEK5; Alexa488-MEK5 binding to MEKK2 mutant; percent response, % at 10 µM; hit rate 0.35% among 290,000; in the data active means percent response above about 24%, passing the limit was not always enough
T cell HTS = modulators of CD8 T cell-vesicle binding, primary screen, mouse 2C CD8+ T cells, flow cytometry. 2C CD8+ T cell-vesicle binding; stronger effect = lower value. response (vesicle binding), % at 7 µM. hit rate 0.068% among 330,000. AID 2052, 2009;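 active means response, share of CD8 T cells binding vesicles, and their 90th percentile fluorescence all below set limits, cut at about 80% in these data, passing the limit was not always enough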;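 further: values below 100% mean blocked vesicle binding to the CD8+ T cells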
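Read-out – percent CD8+ FL2 mean versus row control · System – murine 2C transgenic CD8+ T lymphocytes · Times – 1.5 h cell–vesicle binding at 37 °C, then 20 min icy labelling · Control set – naked vesicles low, QL9 vesicles with vehicle high · Detection – cytometric PE anti-B7-1 and Alexa647 anti-CD8 signals after 1% paraformaldehyde fixation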
MEKK2wt confirm = modulators of MEK5 binding to wildtype MEKK2, confirmation, biochemical, single concentration, multiplex bead flow cytometry. shares compounds with MEKK3 PB1 HTS. Alexa488-MEK5 binding to MEKK2 WT; actives lie on both sides. binding response (% of control), % at 10 µM. hit rate 2.4% among 5,900; in the data active means binding response below about 16% or above about 210%; inactive means in between
MEKK2mut-MEK5 = mutant MEKK2 PB1-MEK5 binding signal retest – biochemical, single concentration, multiplex bead flow cytometry, confirmation; shares compounds with MEKK3 PB1 HTS; Alexa488-MEK5 binding to MEKK2 mutant; percent response, % at 10 µM; hit rate 2% among 5,900; AID 1893, 2009; in the data active means percent response mostly above about 71%, no sharp cut-off; inactive means mostly below about 38%;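 further: higher means compound restores mutant binding toward wildtype level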
MEKK3 confirm = MEKK3 wild-type PB1 binding to MEK5, inhibitors, confirmation, biochemical, bead multiplex flow cytometry, single concentration, wildtype | shares compounds with MEKK3 PB1 HTS | Alexa488-MEK5 binding to MEKK3; stronger effect = lower value | binding response (% of control), % at 10 µM | hit rate 1.8% among 5,900 | AID 1894, 2009;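 active means binding response below 72% of control, or above a set upper limit, though filed actives all read lower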;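 further: 100% = DMSO only wells and 0% = binding blocked by excess unlabeled MEK5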
Starred values were filed as active, the others as inactive; i = inactive; ? = inconclusive; . = no result shown; [ ] = another dose, or the depositor's remark. In the library only some 2.5% were active in any assay of this set; here they are far more common.

SMILES	MEKK3 PB1 HTS	UCH37 DUB inh	MEKK2wt PB1 HTS	Rce1 inhib	MEKK2mut PB1 HTS	T cell HTS	MEKK2wt confirm	MEKK2mut-MEK5	MEKK3 confirm
COc1cc(C=NNC(=O)CC2(C)OCCCO2)ccc1OCc1ccccc1	.	6	.	.	.	.	.	.	.
CCc1cc(=O)oc2c3c(cc(OCC(=O)NCCC(=O)O)c12)OC(C)(C)CC3	101	i	104	?	2	177	.	.	.
O=C(NN=Cc1ccc(COc2ccc([N+](=O)[O-])cc2)o1)c1cccc(Cl)c1	.	2	.	.	.	.	.	.	.
CCC(=O)Nc1ccc(Cl)c(NC(=S)NC(=O)COc2ccccc2)c1	102	2	98	i	2	266	.	.	.
O=C(/C=C/c1ccco1)N(Cc1ccc(F)cc1)C1CCS(=O)(=O)C1 (stereo not given)	59*[inhibitor]	4	63*[inhibitor]	i	-17	261	97	-1	98
C/C(=N\Nc1nc2ccccc2[nH]1)c1cc2ccccc2o1	137*	.	140*	i	6	156	127	10	99
Cc1cnc2ncc3sccc3c2c1	95	2	96	.	-2	217	.	.	.
CCOC(=O)NN=C/C=C/c1ccc2c(c1)OCO2	.	-7	.	.	.	.	.	.	.
COc1cc(C=NNC(=O)C(C)(C)O)ccc1OC/C=C/c1ccccc1	.	-5	.	.	.	.	.	.	.
CC1=NNC(=O)C1CCC(=O)NN=Cc1c(Cl)cccc1Cl (stereo not given)	.	2	.	.	.	.	.	.	.
CCOc1cc(CNCCCN2CCOCC2)cc(Br)c1OCc1ccccc1Cl	114	11	199*	i	78*	261	173	33	105
Cc1ccc(Sc2ccc(C=NO)cc2[N+](=O)[O-])cc1	.	0	.	.	.	.	.	.	.
O=C(NN=Cc1ccccn1)c1[nH]c2ccc([N+](=O)[O-])cc2c1-c1ccccc1	.	7	.	.	.	.	.	.	.
O=[N+]([O-])c1ccc(CN2CCN(c3ccccc3)CC2)o1	122*	8	128	i	16	198	103	4	104
CCOC(=O)C1=C(N)OC2=C(C(=O)CC(C)(C)C2)C1c1ccc(CC)s1 (stereo not given)	40*[inhibitor]	3	41*[inhibitor]	i	-15	323	95	-4	102
Nc1ccc(C(=O)NN=Cc2cn(Cc3ccc(F)cc3)c3ccccc23)cc1	.	-10	.	.	.	.	.	.	.
Cc1ccc(N=Cc2sc(O)c3ccccc23)c(C)c1	119	1	135*	i	7	297	113	7	109
CCOC(=O)c1sc2nc(C(C)C)c3c(c2c1N)CCC3	138*	-285	108	i	0	546	147	39	112
COc1cccc(C=NNC(=O)c2nnn(-c3nonc3N)c2C(C)C)c1	.	5	.	.	.	.	.	.	.
N#CCC(=O)Nc1ccc(C(=O)OCC(=O)Nc2ccccc2-c2ccccc2)cc1	141*	-1	121	i	33	240	103	2	102
O=C(Cn1nc(CNc2ccc(Br)cc2)[n+]2c1CCCCC2)c1ccc([N+](=O)[O-])cc1	103	4	146*	i	33	88	132	19	96
COc1cc(C=NNC(=S)NC2CC3C=CC2C3)cc(OC)c1OC (stereo not given)	.	3	.	.	.	.	.	.	.
O=C(CN1C(=O)NC2(CCCCCC2)C1=O)N1CCC(Cc2ccccc2)CC1	3.0*[inhibitor]	3	3.0*[inhibitor]	i	-1	298	99	-4	96
O=C(COc1ccc(Cl)cc1)NN=CCCc1ccccc1	.	0	.	.	.	.	.	.	.
Cc1cccc(NC(=O)C2(c3cccs3)CCOCC2)c1	103	-2	102	i	-2	331	.	.	.
SMILES	MEKK3 PB1 HTS	UCH37 DUB inh	MEKK2wt PB1 HTS	Rce1 inhib	MEKK2mut PB1 HTS	T cell HTS	MEKK2wt confirm	MEKK2mut-MEK5	MEKK3 confirm
CNC[C@H](CC1CCCCC1)NC[C@H](CO)NCC1(c2ccccc2)CC1	103	1	114	i	-1	468	.	.	.
O=C1c2ccccc2C(=O)N1CCSc1nc2ccccc2c(=O)n1CCCN1CCOCC1	92	3	86	i	-11	188	.	.	.
COc1ccc(C(C)=NNC(=O)CNC(=O)c2ccco2)c(OC)c1	.	-2	.	.	.	.	.	.	.
CC1(C)CC(=O)C(C=NCCN2CCN(C(=S)Nc3ccccc3)CC2)=C(O)C1	3.0*[inhibitor]	4	3.0*[inhibitor]	i	-14	370	102	5	103
CCC(=NNC(=O)c1c[nH]c2ccccc12)c1cccs1	.	6	.	.	.	.	.	.	.
CC1C(C)C(O)(c2ccccc2)CCN1C (stereo not given)	130*	2	100	.	9	427	117	14	97
O=C(N/N=C\c1ccc(-c2ccc([N+](=O)[O-])cc2)o1)c1ccc2c(c1)OCO2	142*	.	108	i	2	260	96	-1	99
C#CCOCCOCCOCCNc1nc(N2CCN(C(=O)[C@H]([C@@H](C)CC)n3cc([C@@H](N)CO)nn3)CC2)nc(N2CCN(C(=O)[C@H]([C@@H](C)CC)n3cc([C@@H](N)Cc4ccc(O)cc4)nn3)CC2)n1	103	-1	134*	i	22	818	112	8	100
COc1cc(C(=O)NCc2ccc(-c3nc4ccccc4s3)cc2)cc(OC)c1OC	136*	.	107	i	0	272	105	2	99
CSc1nnc2ccc(-c3ccccn3)nn12	64*[inhibitor]	-1	76	i	-19	252	101	0	101
O=C(NN=Cc1ccncc1)C1C2CCCCCCC21 (stereo not given)	.	2	.	.	.	.	.	.	.
COC(=O)/C(N=Nc1c(C)n(C)n(-c2ccccc2)c1=O)=C(\C)O	142*	6	108	.	0	172	98	-2	106
